Reference: ChEMBL document CHEMBL1250467, “Design, synthesis, and anticonvulsant activity of new N-Mannich bases derived from spirosuccinimides and spirohydantoins” (Bioorg Med Chem, 2010)
Calls of active or inactive are those of the source. The calls are words filed in the database; no cut-off is given here.

Columns and labels:
Rattus norvegicus [1] = experiment: Toxicity in Sprague-Dawley rat assessed as change in body weight at 600 mg/kg, ip measured after 24 hrs of clonus of one of the fore limbs seizure stage in non-protected rat; type: organism-based; parameters: dose 600 mg/kg, route intraperitoneal; settings: in vivo
Summary of the method: (§1)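 Male Sprague–Dawley rats (150–180 g) received compound ip at 600 mg/kg, then a challenge dose of pilocarpine. Seizure severity graded on the Racine scale; rats were scored as protected or not, and body weight change was taken 24 h after the first stage III seizure.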

Mus musculus [2] = experiment: Neurotoxicity in ip dosed CF1 albino mouse assessed as dose required to cause toxicity after 0.5 hrs by rotarod test; type: organism-based; settings: in vivo
Summary of the method: (§2)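 Male CF-1 mice; compounds suspended in 0.5% methylcellulose/water and injected ip at 30, 100 and 300 mg/kg. MES, scPTZ (pentylenetetrazole 85 mg/kg sc at the test time) and rotarod neurotoxicity were scored at 0.5 and 4 h. Value is the lowest dose active or toxic in half or more of the animals; signs such as ataxia or tremor were recorded.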

Mus musculus [3] = experiment: Anticonvulsant activity in ip dosed CF1 albino mouse assessed as dose required to protect against maximal electroshock-induced seizures after 0.5 hrs; type: functional; summary of the method: as §2
Rattus norvegicus [4] = experiment: Anticonvulsant activity in Sprague-Dawley rat assessed as protection against pilocarpine-induced status epilepticus at 600 mg/kg, ip measured after clonus of one of the fore limbs seizure stage; type: functional, organism-based; parameters: dose 600 mg/kg; summary of the method: as §1
Rattus norvegicus [5] = experiment: Anticonvulsant activity in Sprague-Dawley rat assessed as protection against maximal electroshock-induced seizures at 30 mg/kg po after 2 hrs; type: functional
Summary of the method: (§3)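 Male Sprague–Dawley rats, four per group, given 30 mg/kg orally as a 0.5% methylcellulose/water suspension. MES protection scored at 0.25, 0.5, 1, 2 and 4 h after dosing, motor impairment checked in parallel; data are the number of the four rats protected.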

Mus musculus [6] = experiment: Anticonvulsant activity in CF1 albino mouse assessed as protection against subcutaneous pentylenetetrazole-induced seizures at 300 mg/kg, ip after 4 hrs; type: functional, organism-based; parameters: dose 300 mg/kg; summary of the method: as §2
Rattus norvegicus [7] = experiment: Anticonvulsant activity in Sprague-Dawley rat assessed as protection against maximal electroshock-induced seizures at 30 mg/kg po after 4 hrs; type: functional; summary of the method: as §3
Mus musculus [8] = experiment: Anticonvulsant activity in CF1 albino mouse assessed as protection against maximal electroshock-induced seizures at 300 mg/kg, ip after 4 hrs; type: functional, organism-based; parameters: dose 300 mg/kg; summary of the method: as §2
Rattus norvegicus [9] = experiment: Anticonvulsant activity in Sprague-Dawley rat assessed as protection against maximal electroshock-induced seizures at 30 mg/kg po after 0.25 hrs; type: functional; summary of the method: as §3
Mus musculus [10] = experiment: Neurotoxicity in ip dosed CF1 albino mouse assessed as dose required to cause toxicity after 4 hrs by rotarod test; type: organism-based; settings: in vivo; summary of the method: as §2
Rattus norvegicus [11] = experiment: Anticonvulsant activity in Sprague-Dawley rat assessed as protection against maximal electroshock-induced seizures at 30 mg/kg po after 1 hr; type: functional; summary of the method: as §3
Rattus norvegicus [12] = experiment: Anticonvulsant activity in Sprague-Dawley rat assessed as protection against maximal electroshock-induced seizures at 30 mg/kg po after 0.5 hrs; type: functional; summary of the method: as §3
Rattus norvegicus [13] = experiment: Anticonvulsant activity in Sprague-Dawley rat assessed as protection against pilocarpine-induced status epilepticus at 600 mg/kg, ip; type: functional, organism-based; parameters: dose 600 mg/kg; summary of the method: as §1
Rattus norvegicus [14] = experiment: Toxicity in Sprague-Dawley rat assessed as change in body weight at 600 mg/kg, ip measured after 24 hrs of clonus of one of the fore limbs seizure stage in protected rat; type: organism-based; parameters: dose 600 mg/kg, route intraperitoneal; settings: in vivo; summary of the method: as §1
Mus musculus [15] = experiment: Neurotoxicity in CF1 albino mouse assessed as myoclonic jerks at 100 mg/kg, ip after 4 hrs by rotarod test; type: toxicity, organism-based; parameters: dose 100 mg/kg, route intraperitoneal; settings: in vivo; summary of the method: as §2
Rattus norvegicus [16] = experiment: Anticonvulsant activity in Sprague-Dawley rat assessed as protection against subcutaneous pentylenetetrazole-induced seizures at 50 mg/kg po after 2 hrs; type: functional
Summary of the method: (§4)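 Oral fixed dose of 50 mg/kg in male Sprague–Dawley rats (0.5% methylcellulose/water suspension), four rats per group. Pentylenetetrazole 70 mg/kg given sc at each test time (0.25, 0.5, 1, 2, 4 h); protection from clonic seizures counted per four rats, with motor impairment studied in parallel.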

Rattus norvegicus [17] = experiment: Anticonvulsant activity in Sprague-Dawley rat assessed as protection against subcutaneous pentylenetetrazole-induced seizures at 50 mg/kg po after 0.5 hrs; type: functional; summary of the method: as §4
Rattus norvegicus [18] = experiment: Anticonvulsant activity in Sprague-Dawley rat assessed as protection against subcutaneous pentylenetetrazole-induced seizures at 50 mg/kg po after 1 hr; type: functional; summary of the method: as §4
Rattus norvegicus [19] = experiment: Anticonvulsant activity in Sprague-Dawley rat assessed as protection against subcutaneous pentylenetetrazole-induced seizures at 50 mg/kg po after 4 hrs; type: functional; summary of the method: as §4
Rattus norvegicus [20] = experiment: Anticonvulsant activity in Sprague-Dawley rat assessed as protection against subcutaneous pentylenetetrazole-induced seizures at 50 mg/kg po after 0.25 hrs; type: functional, organism-based; parameters: dose 50 mg/kg; summary of the method: as §4
[21] = Neurotoxicity in po dosed Sprague-Dawley rat by rotarod test; type: toxicity, organism-based; settings: in vivo
Summary of the method: (§5)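 Male Sprague–Dawley rats dosed orally (0.5% methylcellulose/water suspension), groups of eight, tested at the previously estimated time of peak effect. Doses varied until at least three points lay in the 10–90% range of protection (MES, scPTZ) or minimal rotarod neurotoxicity. ED50/TD50 with 95% confidence intervals came from regression; PI = TD50/ED50.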

Rattus norvegicus [22] = experiment: Anticonvulsant activity in po dosed Sprague-Dawley rat assessed as protection against maximal electroshock-induced seizures; type: functional; summary of the method: as §5
Mus musculus [23] = experiment: Anticonvulsant activity in ip dosed CF1 albino mouse assessed as dose required to protect against maximal electroshock-induced seizures after 4 hrs; type: functional; summary of the method: as §2
Mus musculus [24] = experiment: Neurotoxicity in CF1 albino mouse assessed as unable to grasp rotarod at 300 mg/kg, ip after 4 hrs by rotarod test; type: toxicity, organism-based; parameters: dose 300 mg/kg, route intraperitoneal; settings: in vivo; summary of the method: as §2
Mus musculus [25] = experiment: Anticonvulsant activity in ip dosed CF1 albino mouse assessed as dose required to protect against subcutaneous pentylenetetrazole-induced seizures after 0.5 hrs; type: functional; summary of the method: as §2
Rattus norvegicus [26] = experiment: Anticonvulsant activity in po dosed Sprague-Dawley rat assessed as time required to peak protection against seizures; type: functional
Rattus norvegicus [27] = experiment: Anticonvulsant activity in po dosed Sprague-Dawley rat assessed as protection against subcutaneous pentylenetetrazole-induced seizures; type: functional; summary of the method: as §5
Mus musculus [28] = experiment: Neurotoxicity in CF1 albino mouse at 300 mg/kg, ip after 4 hrs by rotarod test; type: toxicity, organism-based; parameters: dose 300 mg/kg, route intraperitoneal; settings: in vivo; summary of the method: as §2
Mus musculus [29] = experiment: Anticonvulsant activity in CF1 albino mouse assessed as protection against electrically-induced seizure at 100 mg/kg, ip after 1 hr by 6Hz psychomotor seizure test; type: functional
Summary of the method: (§6)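 Male CF-1 mice, compound suspended in 0.5% methylcellulose/water, given ip at 100 mg/kg; four mice per time point (0.25, 0.5, 1, 2, 4 h). Corneal stimulation with 0.2 ms monopolar rectangular pulses at 6 Hz for 3 s from a constant-current device, mice manually restrained. A mouse counted as protected if normal exploratory behaviour resumed within 10 s; motor impairment was noted alongside.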

Rattus norvegicus [30] = species on record: Rattus norvegicus; experiment: Protection index, ratio of TD50 for Sprague-Dawley rat by rotarod test to ED50 for Sprague-Dawley rat by maximal electroshock test; type: functional; summary of the method: as §5
Mus musculus [31] = experiment: Anticonvulsant activity in CF1 albino mouse assessed as protection against electrically-induced seizure at 100 mg/kg, ip after 4 hrs by 6Hz psychomotor seizure test; type: functional; settings: route intraperitoneal; summary of the method: as §6
[32] = Displacement of [3H]batrachotoxin from neurotoxin site 2 of voltage-gated sodium channel in rat forebrain tissue; settings: read-out: IC50
Mus musculus [33] = experiment: Anticonvulsant activity in CF1 albino mouse assessed as protection against electrically-induced seizure at 100 mg/kg, ip after 0.25 hrs by 6Hz psychomotor seizure test; type: functional, organism-based; parameters: dose 100 mg/kg; summary of the method: as §6
Mus musculus [34] = experiment: Anticonvulsant activity in CF1 albino mouse assessed as protection against electrically-induced seizure at 100 mg/kg, ip after 2 hrs by 6Hz psychomotor seizure test; type: functional, organism-based; parameters: dose 100 mg/kg; summary of the method: as §6
Mus musculus [35] = experiment: Anticonvulsant activity in CF1 albino mouse assessed as protection against subcutaneous pentylenetetrazole-induced seizures at 300 mg/kg, ip after 0.5 hrs; type: functional, organism-based; parameters: dose 300 mg/kg; summary of the method: as §2
Mus musculus [36] = experiment: Anticonvulsant activity in CF1 albino mouse assessed as protection against electrically-induced seizure at 100 mg/kg, ip after 0.5 hrs by 6Hz psychomotor seizure test; type: functional, organism-based; parameters: dose 100 mg/kg; summary of the method: as §6

Compound	Activity (Rattus norvegicus [1]) [g]	Activity (Mus musculus [2]) [mg/kg]	Activity (Mus musculus [3]) [mg/kg]	Activity (Rattus norvegicus [4])	Activity (Rattus norvegicus [5]) [%]	Activity (Mus musculus [6])	Activity (Rattus norvegicus [7]) [%]	Activity (Rattus norvegicus [9])	Activity (Rattus norvegicus [11])	Activity (Rattus norvegicus [12])	Activity (Rattus norvegicus [13])	Activity (Rattus norvegicus [14])	Activity (Rattus norvegicus [16]) [%]	Activity (Rattus norvegicus [17])	Activity (Rattus norvegicus [18])	Activity (Rattus norvegicus [19]) [%]	Activity (Rattus norvegicus [20])	TD50 [21] [mg/kg]	Activity (Mus musculus [23]) [mg/kg]	Activity (Mus musculus [28])	other results
O=C1CC2(CCc3ccccc3C2)C(=O)N1CN1CCN(c2ccc(F)cc2)CC1 (stereo unspecified)	20	300	100	inactive	25	inactive	25	inactive	inactive	inactive	inactive	Non-toxic	25	inactive	inactive	25	inactive	–	–	–	Activity (Mus musculus [8]): inactive; Activity (Mus musculus [10]): 300 mg/kg; Activity (Mus musculus [15]): Toxic
O=C1CC2(CCc3ccccc3C2)C(=O)N1CN1CCOCC1 (stereo unspecified)	–	–	100	–	25	inactive	50	50%	25%	25%	–	–	25	25%	25%	25	inactive	> 500	300	Non-toxic	ED50 (Rattus norvegicus [22]): > 160 mg/kg; Activity (Mus musculus [24]): Non-toxic; Activity (Mus musculus [25]): 100 mg/kg; Time (Rattus norvegicus [26]): 0.5 h; ED50 (Rattus norvegicus [27]): > 150 mg/kg
O=C1CC2(CCc3ccccc3C2)C(=O)N1CN1CCN(CCO)CC1 (stereo unspecified)	–	–	100	–	25	inactive	50	25%	inactive	25%	–	–	–	–	–	–	–	–	100	Non-toxic	Activity (Mus musculus [24]): Non-toxic; Activity (Mus musculus [25]): 300 mg/kg
O=C1CC2(CCc3ccccc3C2)C(=O)N1CN1CCN(c2cccc(Cl)c2)CC1 (stereo unspecified)	20.6	300	300	inactive	50	inactive	50	inactive	25%	inactive	inactive	Non-toxic	–	–	–	–	–	> 500	100	Non-toxic	Activity (Mus musculus [29]): inactive; PI (Rattus norvegicus [30]): 25.55; ED50 (Rattus norvegicus [22]): 19.6 mg/kg; Activity (Mus musculus [31]): 50%; IC50 [32]: 2.45 µM; Activity (Mus musculus [33]): inactive; Activity (Mus musculus [34]): inactive; Time (Rattus norvegicus [26]): 6 h; Activity (Mus musculus [35]): inactive; Activity (Mus musculus [36]): inactive
